# Source: PubChem BioAssay
# MEKK3 PB1 HTS = modulators of MEKK3-MEK5 PB1 binding, primary screen, biochemical, wildtype MEKK3, multiplex bead flow cytometry, Alexa488-MEK5 | Mitogen-activated protein kinase kinase kinase 3 (Homo sapiens), Q99759 | bead-based flow cytometry, Alexa488-MEK5 binding to MEKK3; actives lie on both sides; 0 = blocked by unlabeled MEK5, 100 = vehicle | binding response (% of control), % at 10 µM | hit rate 1.4% among 290,000;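 active means binding response more than 3 SD above or below the average of its plate-row segment, actives on both sides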;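 further: Alexa488 bead fluorescence after subtracting the streptavidin-only scavenger bead signal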
# Target sequence (Q99759 whole entry, looked up): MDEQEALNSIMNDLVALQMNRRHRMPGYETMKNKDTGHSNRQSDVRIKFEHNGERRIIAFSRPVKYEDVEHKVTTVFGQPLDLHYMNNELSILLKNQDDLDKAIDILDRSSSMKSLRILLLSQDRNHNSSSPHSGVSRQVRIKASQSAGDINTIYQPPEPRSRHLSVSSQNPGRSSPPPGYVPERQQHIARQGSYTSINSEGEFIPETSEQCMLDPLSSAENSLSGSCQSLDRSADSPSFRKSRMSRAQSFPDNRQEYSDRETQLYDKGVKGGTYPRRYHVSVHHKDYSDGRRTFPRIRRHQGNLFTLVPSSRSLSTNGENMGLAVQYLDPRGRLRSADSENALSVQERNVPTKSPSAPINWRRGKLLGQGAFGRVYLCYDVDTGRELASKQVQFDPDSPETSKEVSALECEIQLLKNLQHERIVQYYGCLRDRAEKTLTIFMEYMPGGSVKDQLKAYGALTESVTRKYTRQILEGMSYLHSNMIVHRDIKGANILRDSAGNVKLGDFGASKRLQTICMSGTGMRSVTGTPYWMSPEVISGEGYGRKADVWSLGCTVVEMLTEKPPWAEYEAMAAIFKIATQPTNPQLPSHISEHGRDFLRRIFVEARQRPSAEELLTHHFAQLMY
# NS3 helicase inh = inhibitors of HCV NS3 helicase, primary screen, biochemical, Cy5 molecular beacon fluorescence. hit rate 0.56% among 290,000. inhibition, % at 10.9 µM. AID 1800, 2009. Hepatitis C virus NS3 helicase. NS3 helicase DNA unwinding;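 active means inhibition above the mean of all tested compounds plus 3 SD, set per campaign, cut at about 35% in these data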;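 further: 0% = DMSO wells and 100% = thioflavine S control wells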
#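 Assay system: hepatitis C virus NS3 helicase domain fragment enzyme. Also added: annealed dual-labelled DNA beacon duplex, ATP-started. Timing: 1 h reaction at 25 °C, ATP-initiated. Technique: Cy5 fluorescence at 0 and 60 min, beacon hairpin quenching. Evaluation: % inhibition of unwinding. Replication: one well per compound.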
# T cruzi inh = inhibitors of intracellular T. cruzi growth, primary screen, luminescence, NIH3T3 host cells | T. cruzi beta-gal in NIH3T3, 90 h | hit rate 1.4% among 300,000 | inhibition, % (test concentration not listed);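 active means mean inhibition across valid replicates above about 55%, limit read from the data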;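 further: signal also drops with host cell toxicity which is not excluded here; 0% = plate median of DMSO wells and 100% = zero luminescence signal; higher percent means less beta-gal luminescence so fewer parasites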
#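 Assay system: NIH/3T3 fibroblasts plus reporter T. cruzi. Amount: NIH/3T3 cells, 5,000 per well. Buffer or medium: DMEM, 2% fetal bovine serum. Doses: compound pinned at 50 nL/well, DMSO. Schedule: ≥90 h infection period, 3 h prior cell attachment. Signal: luminescent β-galactosidase signal after 60 min lysis. Read-out: parasite load inhibition, %.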
# DNA FID counter = compounds displacing fluorescent DNA intercalator, primary screen, artefact control for HCV NS3 helicase inhibitor project, biochemical, FID fluorescence; hit rate 0.17% among 290,000; inhibition, % at 7.9 µM; DNA fluorescent intercalator displacement; in the data active means inhibition above about 37%;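 further: 0% = vehicle and 100% = reference compound; higher means more ethidium bromide displaced from hairpin DNA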
# MEKK2wt PB1 HTS = modulators of MEK5 binding to wildtype MEKK2, primary screen, biochemical, multiplex bead flow cytometry, Alexa488-MEK5; Mitogen-activated protein kinase kinase kinase 2 (Homo sapiens), Q9Y2U5; Alexa488-MEK5 binding to MEKK2 WT; actives lie on both sides; binding response (% of control), % at 10 µM; hit rate 1.1% among 290,000; in the data active means binding response below about 67% or above about 130%
# MEKK2 mut-MEK5 = MEK5 binding signal on mutant MEKK2 PB1, primary screen, biochemical, multiplex bead flow cytometry, Alexa488-MEK5. Alexa488-MEK5 binding to MEKK2 mutant. percent response, % at 10 µM. hit rate 0.35% among 290,000. AID 1530, 2009; in the data active means percent response above about 24%, passing the limit was not always enough
# MEKK2wt confirm = modulators of MEK5 binding to wildtype MEKK2, confirmation, biochemical, single concentration, multiplex bead flow cytometry; binding response (% of control), % at 10 µM; Alexa488-MEK5 binding to MEKK2 WT; actives lie on both sides; hit rate 2.4% among 5,900; shares compounds with MEKK3 PB1 HTS; AID 1892, 2009; in the data active means binding response below about 16% or above about 210%; inactive means in between
# MEKK2mut confirm = mutant MEKK2 PB1-MEK5 binding signal retest – biochemical, single concentration, multiplex bead flow cytometry, confirmation; shares compounds with MEKK3 PB1 HTS; Alexa488-MEK5 binding to MEKK2 mutant; percent response, % at 10 µM; hit rate 2% among 5,900; in the data active means percent response mostly above about 71%, no sharp cut-off; inactive means mostly below about 38%;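 further: higher means compound restores mutant binding toward wildtype level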
# MEKK3 confirm = MEKK3 wild-type PB1 binding to MEK5, inhibitors, confirmation, biochemical, bead multiplex flow cytometry, single concentration, wildtype. shares compounds with MEKK3 PB1 HTS. Alexa488-MEK5 binding to MEKK3; hits give low values. binding response (% of control), % at 10 µM. hit rate 1.8% among 5,900. AID 1894, 2009;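 active means binding response below 72% of control, or above a set upper limit, though filed actives all read lower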;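 further: 100% = DMSO only wells and 0% = binding blocked by excess unlabeled MEK5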
# * marks the source's active call; other numbers are inactive results; x = not tested or not shown; [ ] = dose if it differs, or a comment. Compounds with a hit are over-represented: about 4.1% of the library has one in this group of screens.
SMILES,MEKK3 PB1 HTS,NS3 helicase inh,T cruzi inh,DNA FID counter,MEKK2wt PB1 HTS,MEKK2 mut-MEK5,MEKK2wt confirm,MEKK2mut confirm,MEKK3 confirm
CCOC(=O)C1=C(C)NC(C)=C(C(=O)OC)C1c1cccc([N+](=O)[O-])c1 (stereo not drawn),93.0,-6.9,20.9,-13.3,98.0,2.0,x,x,x
NC1=NC2(CCCCC2)N=C(Nc2ccc(Br)cc2)N1,107.0,-20.9,-22.5,11.4,141.0*,36.0,120.0,6.0,101.0
O=C(Nc1ccc(OCC(=O)N2CCC(Cc3ccccc3)CC2)cc1)c1ccco1,67.0*[inhibitor],1.4,-28.7,-38.5,74.0,-6.0,100.0,-3.0,101.0
CCCc1cc(=O)oc2cc(OCC(=O)NC(Cc3ccc(Cl)cc3)C(=O)O)ccc12 (stereo not drawn),104.0,5.3,-8.0,-18.0,98.0,6.0,x,x,x
CCOc1cc2[nH]c(=S)n(Cc3ccc(C(=O)NCCN(CC)CC)cc3)c(=O)c2cc1OCC,107.0,-61.3,0.8,29.1,126.0,29.0*,113.0,4.0,103.0
c1ccc(-c2cc(-c3nnc4n3N=C(c3ccc5ccccc5c3)CS4)[nH]n2)cc1,107.0,-29.0,58.8*,-13.7,71.0*[inhibitor],-1.0,75.0,-17.0,98.0
O=S(=O)(NCCc1ccc(Cl)cc1)c1cccc2cccnc12,101.0,-1.1,37.2,-19.0,107.0,5.0,x,x,x
Clc1ccc(C#Cc2cccnc2)cc1,x,x,-23.8,x,x,x,x,x,x
Cc1cccc(CN2CCC(Oc3ccc(C(=O)N4CCCC4)cc3)CC2)n1,104.0,-7.1,-10.4,-6.6,104.0,4.0,x,x,x
Cn1ncc(C(=O)Nc2ccc(Cl)cc2)c1C(F)(F)F,74.0*[inhibitor],-4.1,-8.5,0.6,76.0,-32.0,104.0,6.0,107.0
Cc1nc2ccccn2c1C(=O)N=Nc1c(O)[nH]c2ccccc12,139.0*,1.2,-4.8,2.6,106.0,2.0,102.0,1.0,103.0
CCOC(=O)c1c(C)[nH]c(C(=O)COC(=O)COc2ccccc2C=O)c1C,70.0*[inhibitor],-5.5,-3.4,-4.1,91.0,-2.0,98.0,2.0,101.0
N#CCCN1CCN(C(=O)c2c(N)no[n+]2[O-])CC1,128.0*,1.9,-7.2,6.2,112.0,0.0,99.0,-5.0,102.0
O=C(Nc1ccccc1)c1nnsc1S(=O)c1ccc(Cl)cc1 (stereo not drawn),92.0,-6.2,14.6,-4.0,90.0,-8.0,x,x,x
Cc1ncc(CO)c(CNc2ccc(-c3nc4ccccc4[nH]3)cc2)c1O,100.0,-3.2,-13.7,23.9,104.0,-2.0,x,x,x
CC1CCN(C(=O)C2CCC(=O)N(Cc3ccc(Cl)cc3)C2)CC1 (stereo not drawn),103.0,7.5,-13.6,-38.8,104.0,1.0,x,x,x
CC1CCCN(CCOc2ccc(Br)cc2)C1 (stereo not drawn),198.0*,-0.5,0.7,1.7,112.0,0.0,91.0,-12.0,87.0
CCN(Cc1ccccc1)c1ccc(/C=N/NC(=S)NC(C)C)cc1,59.0*[inhibitor],-21.0,39.0,2.0,82.0,-1.0,146.0,19.0,107.0
Fc1ccc(-n2cc(CNCCc3cccnc3)c(-c3ccccc3Cl)n2)cc1,108.0,-33.4,13.3,14.1,221.0*,66.0*,127.0,10.0,101.0
Cc1cc(C)c(NC(=O)c2ccc3c(c2)CCN3S(C)(=O)=O)c(C)c1,102.0,0.3,-9.2,-14.4,104.0,7.0,x,x,x
CN1CCN(c2ccc(NC(=O)c3ccc(-c4ccc(Br)cc4)o3)cc2)CC1,99.0,-60.0,57.7*,42.9*,168.0*,35.0,173.0,38.0,104.0
Cc1cccc(-c2cc3nc4c(c(N5CCOCC5)n3n2)CCCC4)c1,94.0,-16.4,43.2,-23.3,97.0,-3.0,x,x,x
NC(=O)CSc1nnc(-c2ccccc2Br)n1-c1cccc(C(F)(F)F)c1,139.0*,1.3,5.0,-19.2,101.0,-1.0,104.0,-4.0,102.0
COc1ccc(-c2cc(C)no2)cc1S(=O)(=O)NCCCN1CCCCCC1,99.0,-73.0,4.4,16.9,109.0,2.0,x,x,x
CN(C)CCNC(=O)c1nn(C)c2c1CCc1ccccc1-2,92.0,-4.8,10.2,-2.4,96.0,-3.0,x,x,x
SMILES,MEKK3 PB1 HTS,NS3 helicase inh,T cruzi inh,DNA FID counter,MEKK2wt PB1 HTS,MEKK2 mut-MEK5,MEKK2wt confirm,MEKK2mut confirm,MEKK3 confirm
CN(C)c1ccc([C@@H]2[C@@H]([N+](=O)[O-])[C@H]3C=Cc4ccccc4N3[C@H]2C(=O)c2ccc(Cl)cc2)cc1,80.0,-3.3,x,-3.5,1.0*[inhibitor],6.0,92.0,-3.0,94.0
O=c1[nH]c2cc3c(cc2cc1CN(Cc1ccc2c(c1)OCO2)Cc1nnnn1CC1CCCO1)OCO3 (stereo not drawn),98.0,2.0,27.2,-10.6,102.0,3.0,x,x,x
COc1cc(OC)c(OC)cc1CNCCNC(=O)c1ccco1,97.0,10.4,15.7,-2.4,98.0,-2.0,x,x,x
Cc1cccc(NC(=O)CSCC(=O)N(C)Cc2c(F)cccc2Cl)c1,x,x,2.8,x,x,x,x,x,x
Cc1ccc(SCCC(=O)NCC2CCCO2)cc1 (stereo not drawn),2.0*[inhibitor],5.0,-22.3,-3.5,1.0*[inhibitor],-39.0,96.0,1.0,102.0
CCCCc1ccc(NC(=S)NCc2ccccc2OC)cc1,72.0,-6.4,28.0,-9.4,86.0,-12.0,x,x,x
CCC1CCC/C1=N\NC(=O)c1ccccc1C (stereo not drawn),x,x,3.7,x,x,x,x,x,x
Cc1ccc(S(=O)(=O)NCCCCCC(=O)N(C)C)cc1,71.0*[inhibitor],7.4,-0.4,-6.4,77.0,-11.0,105.0,6.0,106.0
COc1cc(CNCc2cccs2)ccc1OCc1cccs1,2.0*[inhibitor],-31.5,17.1,14.1,-1.0*[inhibitor],-27.0,122.0,12.0,102.0
CC(C)(C)c1ccccc1OCCOCCN1CCCCCC1,106.0,-23.6,56.3*,4.6,164.0*,37.0,138.0,17.0,107.0
COc1ccc(/C=N/OC(=O)c2ccc(Cl)cc2)c(Cl)c1OC,96.0,-0.8,7.3,-1.4,90.0,-2.0,x,x,x
